The M2OR odorant receptor database

Assays:
Details in all cases: stereoisomer not certain
[1] = system: T1, O14A2 I133V
T1 sequence (whole entry): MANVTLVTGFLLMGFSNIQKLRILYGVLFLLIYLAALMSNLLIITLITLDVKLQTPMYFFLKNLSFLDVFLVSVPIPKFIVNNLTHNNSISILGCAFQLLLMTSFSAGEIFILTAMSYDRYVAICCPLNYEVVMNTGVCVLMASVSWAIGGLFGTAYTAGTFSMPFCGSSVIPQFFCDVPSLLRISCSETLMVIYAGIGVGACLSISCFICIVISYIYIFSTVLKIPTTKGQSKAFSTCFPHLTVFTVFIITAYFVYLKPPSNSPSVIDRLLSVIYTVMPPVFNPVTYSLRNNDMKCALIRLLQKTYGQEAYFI
Procedure, shortened: (§1)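 Each receptor–molecule pair is labelled responsive or non-responsive (inactive) according to whether the original authors judged the measured signal statistically different from baseline. The data were taken from the main text and supplementary material of published papers and checked for typos and inconsistencies. Assay methods differed by source, with transient luciferase assays in mammalian cell lines being common.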

[2] = system: T2, O14CZ
T2 sequence (whole entry): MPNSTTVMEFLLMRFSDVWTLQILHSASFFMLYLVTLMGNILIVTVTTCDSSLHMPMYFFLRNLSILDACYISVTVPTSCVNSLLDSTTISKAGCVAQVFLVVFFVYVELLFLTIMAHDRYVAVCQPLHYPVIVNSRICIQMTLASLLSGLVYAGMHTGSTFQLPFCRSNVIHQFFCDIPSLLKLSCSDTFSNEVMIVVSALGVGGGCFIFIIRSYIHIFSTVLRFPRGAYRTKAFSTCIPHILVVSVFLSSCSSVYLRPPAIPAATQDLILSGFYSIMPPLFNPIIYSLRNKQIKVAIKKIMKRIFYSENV
Procedure, shortened: as §1

[3] = system: T3, O14I1 V36A D50N Y216C
T3 sequence (whole entry): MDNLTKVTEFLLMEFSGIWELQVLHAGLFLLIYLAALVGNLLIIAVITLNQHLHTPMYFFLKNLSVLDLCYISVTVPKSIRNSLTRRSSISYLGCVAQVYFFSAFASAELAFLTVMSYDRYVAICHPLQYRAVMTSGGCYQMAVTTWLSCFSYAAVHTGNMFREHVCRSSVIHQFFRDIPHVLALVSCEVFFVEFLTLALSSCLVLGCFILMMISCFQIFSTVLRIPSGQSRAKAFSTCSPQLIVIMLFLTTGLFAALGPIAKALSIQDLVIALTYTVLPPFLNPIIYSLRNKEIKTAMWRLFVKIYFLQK
Procedure, shortened: as §1

[4] = system: T4, O14J1 N3Y
T4 sequence (whole entry): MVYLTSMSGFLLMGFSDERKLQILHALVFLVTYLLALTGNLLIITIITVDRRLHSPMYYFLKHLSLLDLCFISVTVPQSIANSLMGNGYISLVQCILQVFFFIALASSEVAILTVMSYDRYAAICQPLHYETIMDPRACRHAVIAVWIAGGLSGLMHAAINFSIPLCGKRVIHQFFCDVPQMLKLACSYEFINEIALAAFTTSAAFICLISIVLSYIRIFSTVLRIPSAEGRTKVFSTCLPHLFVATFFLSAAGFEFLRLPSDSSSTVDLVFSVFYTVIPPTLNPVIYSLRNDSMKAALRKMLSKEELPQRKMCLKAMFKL
Procedure, shortened: as §1

[5] = system: T5, O14K1 D119Y
T5 sequence (whole entry): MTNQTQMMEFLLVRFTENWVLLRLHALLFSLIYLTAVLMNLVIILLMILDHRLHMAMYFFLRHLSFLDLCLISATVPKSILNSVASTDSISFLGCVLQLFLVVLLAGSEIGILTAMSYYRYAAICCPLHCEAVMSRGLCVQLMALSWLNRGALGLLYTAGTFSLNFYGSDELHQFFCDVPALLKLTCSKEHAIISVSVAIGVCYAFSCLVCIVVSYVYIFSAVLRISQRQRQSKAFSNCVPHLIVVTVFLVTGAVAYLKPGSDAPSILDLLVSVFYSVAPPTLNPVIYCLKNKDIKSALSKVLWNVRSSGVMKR
Procedure, shortened: as §1

[6] = system: T6, O2A25
T6 sequence (whole entry): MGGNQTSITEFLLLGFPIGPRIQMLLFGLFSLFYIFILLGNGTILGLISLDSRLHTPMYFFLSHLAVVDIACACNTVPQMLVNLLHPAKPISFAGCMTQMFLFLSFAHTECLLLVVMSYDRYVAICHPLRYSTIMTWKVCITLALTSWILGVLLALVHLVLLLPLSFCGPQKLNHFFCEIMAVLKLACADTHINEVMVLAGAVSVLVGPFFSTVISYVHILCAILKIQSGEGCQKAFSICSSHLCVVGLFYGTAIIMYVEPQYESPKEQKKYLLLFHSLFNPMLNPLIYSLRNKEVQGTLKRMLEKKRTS
Procedure, shortened: as §1

[7] = system: T7, O2AE1
T7 sequence (whole entry): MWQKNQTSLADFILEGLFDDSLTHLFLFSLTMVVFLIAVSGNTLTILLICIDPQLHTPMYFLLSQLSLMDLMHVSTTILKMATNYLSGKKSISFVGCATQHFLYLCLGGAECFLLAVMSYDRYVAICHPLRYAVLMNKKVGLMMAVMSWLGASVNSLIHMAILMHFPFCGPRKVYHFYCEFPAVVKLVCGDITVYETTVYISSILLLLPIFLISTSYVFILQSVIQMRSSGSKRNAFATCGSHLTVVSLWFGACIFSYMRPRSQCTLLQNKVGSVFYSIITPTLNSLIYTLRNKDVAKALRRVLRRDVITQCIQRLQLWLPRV
Procedure, shortened: as §1

[8] = system: T8, O2AJ1
T8 sequence (whole entry): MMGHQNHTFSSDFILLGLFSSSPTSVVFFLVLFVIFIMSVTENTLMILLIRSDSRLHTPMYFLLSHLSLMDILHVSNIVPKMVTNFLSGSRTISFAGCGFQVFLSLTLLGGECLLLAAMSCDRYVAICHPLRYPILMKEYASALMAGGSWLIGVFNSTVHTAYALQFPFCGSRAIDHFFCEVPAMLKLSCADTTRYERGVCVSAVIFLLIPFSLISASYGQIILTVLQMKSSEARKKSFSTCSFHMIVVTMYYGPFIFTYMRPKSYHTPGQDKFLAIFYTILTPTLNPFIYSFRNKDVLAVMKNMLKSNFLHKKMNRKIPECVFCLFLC
Procedure, shortened: as §1

[9] = system: T9, O2AK2 S99N
T9 sequence (whole entry): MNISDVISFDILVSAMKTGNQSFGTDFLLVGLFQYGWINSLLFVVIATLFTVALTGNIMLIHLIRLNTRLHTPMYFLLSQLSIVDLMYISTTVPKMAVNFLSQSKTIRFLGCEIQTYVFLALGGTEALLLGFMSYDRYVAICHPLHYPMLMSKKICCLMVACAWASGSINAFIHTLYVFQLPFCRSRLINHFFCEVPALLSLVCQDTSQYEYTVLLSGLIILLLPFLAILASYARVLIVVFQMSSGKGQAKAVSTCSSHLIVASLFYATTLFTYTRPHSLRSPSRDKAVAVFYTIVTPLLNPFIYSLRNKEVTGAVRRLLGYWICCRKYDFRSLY
Procedure, shortened: as §1

[10] = system: T10, O1440
T10 sequence (whole entry): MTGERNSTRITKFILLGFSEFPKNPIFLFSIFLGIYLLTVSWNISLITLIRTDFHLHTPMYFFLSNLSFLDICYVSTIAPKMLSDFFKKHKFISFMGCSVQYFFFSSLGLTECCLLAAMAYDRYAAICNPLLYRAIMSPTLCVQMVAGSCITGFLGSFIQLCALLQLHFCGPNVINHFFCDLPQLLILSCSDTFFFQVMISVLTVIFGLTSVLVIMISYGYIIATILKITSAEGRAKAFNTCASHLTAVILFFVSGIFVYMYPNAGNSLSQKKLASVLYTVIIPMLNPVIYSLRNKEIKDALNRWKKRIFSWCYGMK
Procedure, shortened: as §1
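Also: active if original authors judged signal statistically different from baseline.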

## CC1=NC(C)C(C)S1 (stereo not drawn)
[1]
  odorant receptor agonist call: inactive
[2]
  odorant receptor agonist call: inactive
[3]
  odorant receptor agonist call: inactive
[4]
  odorant receptor agonist call: inactive
[5]
  odorant receptor agonist call: inactive
[6]
  odorant receptor agonist call: inactive
[7]
  odorant receptor agonist call: inactive
[8]
  odorant receptor agonist call: inactive
[9]
  odorant receptor agonist call: inactive

## O=C1CCCCCCCCCCCCCC1
[10]
  odorant receptor agonist call: active

## CC1CCCCCCCCCCCCC(=O)C1 (stereo not drawn)
[10]
  odorant receptor agonist call: active

## CCCCCCC=CCCC=O
[1]
  odorant receptor agonist call: inactive
[2]
  odorant receptor agonist call: inactive
[3]
  odorant receptor agonist call: inactive
[4]
  odorant receptor agonist call: inactive
[5]
  odorant receptor agonist call: inactive
[6]
  odorant receptor agonist call: inactive
[7]
  odorant receptor agonist call: inactive
[9]
  odorant receptor agonist call: inactive

## O=C1C=CCCCCCCCCCCCCO1
[10]
  odorant receptor agonist call: active

## CC1CC=CCCCCCCCCCC(=O)C1 (stereo not drawn)
[10]
  odorant receptor agonist call: active

## O=C1CCCCCC=CCCCCCCCCO1
[10]
  odorant receptor agonist call: active

## CCCCCCCC(=O)CCCCCCC
[10]
  odorant receptor agonist call: inactive
